# Assay results as given in ChEMBL document CHEMBL1121982 (J Med Chem, 1982).
# What was measured:
# [1] = molecular target: T1, Delta-type opioid receptor (Rattus norvegicus, UniProt P33533); test: Inhibition of [3H][D-Ala2,D-Leu5]enkephalin binding to Opioid receptor delta 1 in the rat brain homogenate; format: tissue-based
# Mu-type opioid receptor [2] = molecular target: T2, Mu-type opioid receptor (Rattus norvegicus, UniProt P33535); test: Inhibition of binding of [3H]naloxone to Opioid receptor mu 1 in the rat brain homogenate; format: tissue-based
# T2 sequence (P33535 whole entry): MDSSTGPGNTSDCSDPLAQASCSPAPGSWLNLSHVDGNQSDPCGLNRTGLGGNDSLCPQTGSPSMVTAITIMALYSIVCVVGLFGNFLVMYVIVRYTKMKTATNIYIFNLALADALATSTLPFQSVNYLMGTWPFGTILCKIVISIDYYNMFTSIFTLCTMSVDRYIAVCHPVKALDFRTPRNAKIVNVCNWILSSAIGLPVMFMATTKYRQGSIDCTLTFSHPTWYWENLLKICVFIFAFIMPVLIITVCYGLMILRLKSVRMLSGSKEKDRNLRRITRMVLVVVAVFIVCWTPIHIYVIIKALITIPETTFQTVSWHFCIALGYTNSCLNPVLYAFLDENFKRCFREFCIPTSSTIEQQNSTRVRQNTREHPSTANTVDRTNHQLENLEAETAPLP
# [3] = Ki ratio measured as inhibitory effect against delta and mu opioid receptors
# Mu-type opioid receptor [4] = molecular target: T3, Mu-type opioid receptor (Cavia porcellus, UniProt P97266); test: Inhibitory potency against Opioid receptor mu 1 in the guinea pig ileum assay; format: functional, tissue-based
# T3 sequence (P97266 whole entry): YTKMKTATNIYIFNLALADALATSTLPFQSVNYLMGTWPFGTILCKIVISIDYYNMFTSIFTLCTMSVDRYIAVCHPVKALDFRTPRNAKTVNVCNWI
# Method in brief: (§1)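 Guinea pig ileum bioassay. Twitch-height reduction at several doses gave log dose-response curves.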
# [5] = molecular target: Mu-type opioid receptor (Cavia porcellus) (UniProt P97266); test: Sensitivity to naloxone against Opioid receptor mu 1 in the guinea pig ileum assay; format: functional, tissue-based
# Mu-type opioid receptor (Cavia porcellus), sequence (P97266 whole entry): as above
# Method in brief: (§2)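 Ke for naloxone as antagonist in the isolated tissue assay. It was derived from the ratio of agonist IC50 values measured with and without a fixed naloxone concentration.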
# [6] = molecular target: Delta-type opioid receptor (Mus musculus) (UniProt P32300); test: […] in mouse vas deferens assay for Opioid receptor delta 1; format: functional; method in brief: as §2
# Delta-type opioid receptor (Mus musculus), sequence (P32300 whole entry): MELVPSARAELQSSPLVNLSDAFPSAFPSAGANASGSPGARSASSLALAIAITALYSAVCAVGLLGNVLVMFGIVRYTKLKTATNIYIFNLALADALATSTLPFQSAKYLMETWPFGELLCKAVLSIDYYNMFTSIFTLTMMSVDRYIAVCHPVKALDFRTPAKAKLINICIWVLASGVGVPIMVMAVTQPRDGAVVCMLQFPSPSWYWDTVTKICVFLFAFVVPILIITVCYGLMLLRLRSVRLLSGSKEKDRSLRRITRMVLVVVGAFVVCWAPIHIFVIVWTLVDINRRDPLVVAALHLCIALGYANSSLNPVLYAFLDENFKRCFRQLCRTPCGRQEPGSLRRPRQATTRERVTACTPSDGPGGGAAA
# [7] = molecular target: T1, Delta-type opioid receptor; test: Inhibition of binding of [3H][D-Ala2,D-Leu5]enkephalin to Opioid receptor delta 1 in the rat brain homogenate; format: tissue-based
# [8] = molecular target: T4, Delta-type opioid receptor (Mus musculus, UniProt P32300); test: Inhibitory potency against Opioid receptor delta 1 in the mouse vas deferens assay; format: functional, tissue-based
# T4 sequence (P32300 whole entry): as above
# Method in brief: (§3)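 Vasa deferentia were taken from adult male Swiss Webster albino mice (30-50 g) killed by cervical dislocation. Fat, connective tissue and the blood vessel were removed and semen was expressed. Contractions were recorded with a force transducer, and twitch-height reduction at several doses gave log dose-response curves.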
# [9] = IC50 ratio measured as inhibitory potencies in mouse vas deferens and guinea pig ileum assays; format: functional
# [10] = molecular target: Delta-type opioid receptor (Rattus norvegicus) (UniProt P33533); test: (§4) Ki ratio measured as the inhibitory effect against delta/mu receptor.
# Delta-type opioid receptor (Rattus norvegicus), sequence (P33533 whole entry): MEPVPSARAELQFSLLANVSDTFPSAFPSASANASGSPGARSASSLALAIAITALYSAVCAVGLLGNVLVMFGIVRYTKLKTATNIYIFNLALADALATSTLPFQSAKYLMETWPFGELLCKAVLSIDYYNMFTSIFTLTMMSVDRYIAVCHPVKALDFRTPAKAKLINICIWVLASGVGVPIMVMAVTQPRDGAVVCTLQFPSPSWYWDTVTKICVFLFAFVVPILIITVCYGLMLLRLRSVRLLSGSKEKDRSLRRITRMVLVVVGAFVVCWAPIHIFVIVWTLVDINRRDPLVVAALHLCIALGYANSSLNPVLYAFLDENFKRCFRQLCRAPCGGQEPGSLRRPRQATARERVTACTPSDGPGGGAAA
# Mu-type opioid receptor [11] = molecular target: T2, Mu-type opioid receptor; test: Inhibition of [3H]naloxone binding to Opioid receptor mu 1 in rat brain homogenate; format: tissue-based
# [12] = molecular target: T1, Delta-type opioid receptor; test: Inhibition of binding of [3H][D-Ala2,D-Leu5]enkephalin to delta receptor in the rat brain homogenate; format: tissue-based
# [13] = molecular target: Delta-type opioid receptor (Mus musculus) (UniProt P32300); test: as §4
# [14] = molecular target: Delta-type opioid receptor (Mus musculus) (UniProt P32300); test: IC50 ratio measured as the inhibitory potencies of MVD/GPI.
# Mu-type opioid receptor [15] = molecular target: T2, Mu-type opioid receptor; test: Inhibition of [3H]-naloxone binding to mu receptor in rat brain homogenate; format: tissue-based
# [16] = molecular target: Mu-type opioid receptor (Cavia porcellus) (UniProt P97266); test: Sensitivity to naloxone against mu receptor in guinea pig ileum assay; format: functional, tissue-based; method in brief: as §2
# [17] = molecular target: T4, Delta-type opioid receptor; test: Inhibitory potency against Opioid receptor delta 1 in mouse vas deferens assay; format: functional, tissue-based; method in brief: as §3
# Mu-type opioid receptor [18] = molecular target: Mu-type opioid receptor (Mus musculus, UniProt P42866); test: Inhibitory potency against Opioid receptor mu 1 in mouse vas deferens assay; format: functional, tissue-based; method in brief: as §3
# Mu-type opioid receptor (Mus musculus, UniProt P42866), sequence (P42866 whole entry): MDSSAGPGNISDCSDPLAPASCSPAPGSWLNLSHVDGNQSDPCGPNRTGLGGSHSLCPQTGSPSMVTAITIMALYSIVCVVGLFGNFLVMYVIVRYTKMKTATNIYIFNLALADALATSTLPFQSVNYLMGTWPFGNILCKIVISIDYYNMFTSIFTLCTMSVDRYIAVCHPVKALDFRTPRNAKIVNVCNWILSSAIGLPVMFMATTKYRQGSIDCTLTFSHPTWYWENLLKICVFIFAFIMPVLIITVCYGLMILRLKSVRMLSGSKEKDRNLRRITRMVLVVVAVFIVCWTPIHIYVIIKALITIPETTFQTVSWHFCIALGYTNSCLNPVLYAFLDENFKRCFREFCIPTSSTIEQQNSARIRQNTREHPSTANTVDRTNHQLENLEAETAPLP
# Mu-type opioid receptor [19] = molecular target: T3, Mu-type opioid receptor; test: Inhibitory potency against mu receptor in guinea pig ileum assay; format: functional, tissue-based; method in brief: as §1
# T1 sequence (P33533 whole entry): as the sequence (P33533 whole entry) above
Compound,Ki [1] [nM],IC50 (Mu-type opioid receptor [2]) [nM],Ki (Mu-type opioid receptor [2]) [nM],Ratio [3],IC50 (Mu-type opioid receptor [4]) [nM],Ke [5] [nM],Ke [6] [nM],IC50 [7] [nM],IC50 [8] [nM],Ratio [9],also measured
CC(=O)O.CC(C)C[C@H]1NC(=O)[C@H](Cc2ccccc2)NC(=O)CNC(=O)[C@H](NC(=O)[C@@H](N)Cc2ccc(O)cc2)CCCCNC1=O,21.7,8.51,4.73,4.59,2.39,0.553,2.37,47.8,17.5,7.32,–
CC(=O)O.CCCC[C@@H](NC(=O)[C@@H](N)Cc1ccc(O)cc1)C(=O)NCC(=O)N[C@@H](Cc1ccccc1)C(=O)N[C@@H](CC(C)C)C(N)=O,4.35,4.08,2.27,–,24.6,0.729,3.19,9.57,25.2,1.02,Ratio [10]: 1.92
CC(=O)O.N[C@@H](Cc1ccc(O)cc1)C(=O)N[C@@H]1CCCCNC(=O)[C@H](Cc2ccccc2)NC(=O)CNC1=O,–,5.58,3.1,14.4,7.09,0.875,0.606,98.3,33.8,4.77,Ki [7]: 44.7 nM
CC(=O)O.CCC[C@@H](NC(=O)[C@@H](N)Cc1ccc(O)cc1)C(=O)NCC(=O)N[C@@H](Cc1ccccc1)C(=O)N[C@@H](CC(C)C)C(N)=O,3.1,5.89,3.27,–,23.2,0.227,3.52,6.81,21,0.905,Ratio [10]: 0.95
CC(=O)O.CC(C)C[C@@H]1NC(=O)[C@H](Cc2ccccc2)NC(=O)CNC(=O)[C@H](NC(=O)[C@@H](N)Cc2ccc(O)cc2)CNC1=O,53.6,95.8,–,1.01,23.4,0.275,0.387,–,73.1,3.12,Ki (Mu-type opioid receptor [11]): 53.2 nM; IC50 [12]: 118 nM
CC(C)C[C@@H]1NC(=O)[C@H](Cc2ccccc2)NC(=O)CNC(=O)[C@H](NC(=O)[C@@H](N)Cc2ccc(O)cc2)CCNC1=O,115,24.9,13.8,–,14.1,–,–,253,81.4,–,–
CC(C)C[C@@H]1NC(=O)[C@H](Cc2ccccc2)NC(=O)CNC(=O)[C@H](NC(=O)[C@@H](N)Cc2ccc(O)cc2)CCCNC1=O,100,–,31.4,–,48,–,0.216,221,–,–,Ratio [13]: 3.18; Ratio [14]: 9.9; IC50 (Mu-type opioid receptor [15]): 56.6 nM; Ke [16]: 0.671 nM
CC(C)C[C@@H]1NC(=O)[C@H](Cc2ccccc2)NC(=O)CNC(=O)[C@H](NC(=O)[C@@H](N)Cc2ccc(O)cc2)CCCCNC1=O,14.6,22.4,12.4,–,4.8,0.416,0.36,32.2,–,–,IC50 [17]: 141 nM; Ratio [13]: 1.18; Ratio [14]: 29.4
CC(=O)O.CC(C)C[C@@H]1NC(=O)[C@H](Cc2ccccc2)NC(=O)CNC(=O)[C@H](NC(=O)[C@@H](N)Cc2ccc(O)cc2)CCNC1=O,–,–,–,–,–,–,–,–,–,5.77,–
CN1CC[C@]23CCCC[C@H]2[C@H]1Cc1ccc(O)cc13 [LEVORPHANOL],–,–,–,–,17,0.127,0.587,–,–,16.4,IC50 (Mu-type opioid receptor [18]): 278 nM
CC(C)C[C@H](NC(=O)[C@H](Cc1ccccc1)NC(=O)CNC(=O)[C@@H](C)NC(=O)[C@@H](N)Cc1ccc(O)cc1)C(N)=O,–,–,–,–,–,0.401,2.36,–,8.26,–,IC50 (Mu-type opioid receptor [19]): 7.63 nM
CC(C)C[C@@H]1NC(=O)[C@@H](Cc2ccccc2)NC(=O)CNC(=O)[C@H](NC(=O)[C@@H](N)Cc2ccc(O)cc2)CCNC1=O,–,–,–,8.33,–,0.122,0.576,–,–,–,–
CC(=O)O.CC[C@@H](NC(=O)[C@@H](N)Cc1ccc(O)cc1)C(=O)NCC(=O)N[C@@H](Cc1ccccc1)C(=O)N[C@@H](CC(C)C)C(N)=O,4.06,10.1,5.61,–,28.7,0.181,1.5,8.94,–,1.59,IC50 [17]: 45.6 nM; Ratio [10]: 0.72
